In ChEMBL document CHEMBL1139384, “First Cdc7 kinase inhibitors: pyrrolopyridinones as potent and orally active antitumor agents. 2. Lead discovery” (J Med Chem, 2009):
Active and inactive are the calls of the source. No cut-off for these calls is given here.

What was measured:
[1] = Half life in nu/nu mouse at 10 mg/kg, iv administered as single dose; assay type: ADME, organism-based; design: dose 10 mg/kg, route intravenous; settings: in vivo
In short: (§1)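 Single iv or oral dose in 5% dextrose to overnight-fasted animals. Nu/Nu mice: males, 3 per route, saphenous bleeds to 24 h. Han-Wistar rats: males, 3 per route, jugular bleeds to 24 h. Beagle dogs: 2 per sex, iv and po crossover 2 weeks apart, jugular bleeds to 48 h. Plasma by LC/MS/MS; noncompartmental parameters, AUC by linear trapezoid with extrapolation.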

[2] = Cmax in nu/nu mouse at 10 mg/kg, iv administered as single dose; assay type: ADME, organism-based; design: dose 10 mg/kg, route intravenous; settings: in vivo; in short: as §1
Mus musculus = experiment: Inhibition of human Cdc7 in human A2780 cells xenografted in CDI nu/nu mouse assessed as inhibition of Ser40 phosphorylation of Mcm2 protein at 60 mg/kg, po first dose administered at 6 hrs and second dose 3 hrs after first dose by Western blot; assay type: functional, organism-based; design: dose 60 mg/kg
In short: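 Mice bearing A2780 xenografts given two oral doses of 60 mg/kg, the second 3 h after the first, over 6 h, or vehicle. Explanted tumors blotted for Mcm2 phospho-Ser40 and phospho-Ser53, with total MCM2 and tubulin as loading controls.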

[3] = target: Mitogen-activated protein kinase 1 (Homo sapiens, UniProt P28482)
[4] = Half life in nu/nu mouse at 10 mg/kg, po administered as single dose; assay type: ADME, organism-based; design: dose 10 mg/kg, route oral; settings: in vivo; in short: as §1
[5] = target: T1, Cell division cycle 7-related protein kinase (Homo sapiens, UniProt O00311); experiment: Inhibition of human Cdc7 in human A2780 cells assessed as inhibition of Ser53 phosphorylation of Mcm2 protein after 4 hrs; assay type: cell-based
In short: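 A2780 cells exposed for 4 h to a range of concentrations, then lysed in 50 mmol/L Tris-HCl pH 6.8, 1% SDS, 1 mmol/L DTT and sonicated 10 s. 15 µg protein per lane ([…]) was taken for Western blot with phospho-specific antibodies to MCM2 Ser40 and Ser53.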

HeLa = experiment: Inhibition of DNA synthesis in human HeLa cells at 3 uM assessed as bromodeoxyuridine incorporation after 9 hrs; assay type: functional; design: scale not given: the % may be the effect or the level left
In short: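 Logarithmically growing HeLa cells exposed to 3 µM for set times, labelled with 50 µM BrdU, fixed in 70% ethanol. DNA content by propidium iodide with RNase A, 30 min at 37 °C; BrdU by FITC anti-BrdU after 2N HCl denaturation; percent positive cells by FACS.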

[6] = Inhibition of Cdk1b
[7] = Antiproliferative activity against human NCI-H929 cells after 72 hrs by luciferase based assay; assay type: functional, cell-based; settings: NCI-H929, 72 h
In short: (§2)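 Cells seeded at 2500–5000/well in complete medium (RPMI1640, McCoy's or DMEM with 10% FCS, by line); compound added after 24 h, 72 h at 37 °C, 5% CO2.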

[8] = target: T1, Cell division cycle 7-related protein kinase; experiment: Inhibition of human Cdc7 in human A2780 cells assessed as inhibition of Ser40 phosphorylation of Mcm2 protein at 3 uM up to 24 hrs; assay type: cell-based
In short: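 Time course in A2780 cells held at 3 µM for up to 24 h. Extracts were made in 50 mmol/L Tris-HCl pH 6.8, 1% SDS, 1 mmol/L DTT with 10 s sonication, loaded at 15 µg per lane, and immunoblotted with antiphosphopeptide antibodies to MCM2 Ser40 and Ser53. Cleaved caspase 3 was also probed.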

MCF7 = experiment: Antiproliferative activity against human MCF7 cells after 72 hrs by luciferase based assay; assay type: functional, cell-based; settings: MCF7, 72 h
Cytochrome P450 2C8 = Cytochrome P450 2C8 (Homo sapiens, UniProt P10632); experiment: Inhibition of human CYP2C8; assay type: ADME
[9] = Volume of distribution at steady state in nu/nu mouse at 10 mg/kg, iv administered as single dose; assay type: ADME, organism-based; design: dose 10 mg/kg, route intravenous; settings: in vivo, read-out: Vdss
In short: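 Overnight-fasted male Nu/Nu mice got a single 10 mg/kg dose in 5% dextrose, iv or po, three mice per route. Saphenous blood was drawn at 0.083 (iv) or 0.25 (po), 0.5, 1, 6 and 24 h. Plasma was assayed by LC/MS/MS and analysed noncompartmentally. Tmax is the observed peak time, Vss = CL·MRT, and F is the ratio of dose-normalized AUC∞ po/iv.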

[10] = target: ALK tyrosine kinase receptor (Homo sapiens, UniProt Q9UM73); experiment: Inhibition of ALK
[11] = target: Serine/threonine-protein kinase PLK1 (Homo sapiens, UniProt P53350)
Rattus norvegicus = experiment: Antitumor activity against DMBA-induced mammary carcinoma in CD OFA rat assessed as duration of tumor stabilization maintenance at 20 mg/kg, po administered for 10 days; assay type: functional
In short: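 DMBA tumors induced in female CD OFA rats by single intragastric 20 mg DMBA in sesame oil; after about 50 days, rats with a mammary tumor of at least 1 cm given 20 mg/kg orally twice daily for 10 days in glucose solution, or vehicle; 10 per group; tumor volume by Vernier calipers.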

HT-29 = experiment: Antiproliferative activity against human HT-29 cells after 72 hrs by luciferase based assay; assay type: functional, cell-based; settings: HT-29, 72 h; in short: as §2
[12] = Tmax in Beagle dog at 10 mg/kg, po administered as single dose; assay type: ADME, organism-based, Canis lupus familiaris; design: dose 10 mg/kg, route oral; settings: in vivo
In short: (§3)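 Overnight-fasted Beagle dogs, 2 per sex, in a crossover design: 5 mg/kg iv and 10 mg/kg po, two weeks apart, in 5% dextrose. Jugular blood was drawn up to 48 h, and urine was collected over 0–8, 8–24 and 24–48 h. Samples were assayed by LC/MS/MS and analysed noncompartmentally.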

NHDF = experiment: Antiproliferative activity against human NHDF cells after 72 hrs by luciferase based assay; assay type: cell-based
[13] = target: Cyclin-dependent kinase 4 (Homo sapiens, UniProt P11802); experiment: Inhibition of CDK4
A2780 = experiment: Antiproliferative activity against human A2780 cells after 72 hrs by luciferase based assay; assay type: functional, cell-based; settings: Homo sapiens, A2780, 72 h
Cytochrome P450 3A4 = Cytochrome P450 3A4 (Homo sapiens, UniProt P08684); experiment: Inhibition of human CYP3A4; assay type: ADME
[14] = Cmax in Wistar rat at 10 mg/kg, iv administered as single dose; assay type: ADME, organism-based; design: dose 10 mg/kg, route intravenous; settings: in vivo; in short: as §1
[15] = Oral bioavailability in Beagle dog at 10 mg/kg administered as single dose; assay type: ADME, organism-based, Canis lupus familiaris; settings: in vivo; in short: as §3
Aurora kinase A = Aurora kinase A (Homo sapiens, UniProt O14965); experiment: Inhibition of AUR2
[16] = Inhibition of PDGFR

T1 sequence (O00311 whole entry, looked up): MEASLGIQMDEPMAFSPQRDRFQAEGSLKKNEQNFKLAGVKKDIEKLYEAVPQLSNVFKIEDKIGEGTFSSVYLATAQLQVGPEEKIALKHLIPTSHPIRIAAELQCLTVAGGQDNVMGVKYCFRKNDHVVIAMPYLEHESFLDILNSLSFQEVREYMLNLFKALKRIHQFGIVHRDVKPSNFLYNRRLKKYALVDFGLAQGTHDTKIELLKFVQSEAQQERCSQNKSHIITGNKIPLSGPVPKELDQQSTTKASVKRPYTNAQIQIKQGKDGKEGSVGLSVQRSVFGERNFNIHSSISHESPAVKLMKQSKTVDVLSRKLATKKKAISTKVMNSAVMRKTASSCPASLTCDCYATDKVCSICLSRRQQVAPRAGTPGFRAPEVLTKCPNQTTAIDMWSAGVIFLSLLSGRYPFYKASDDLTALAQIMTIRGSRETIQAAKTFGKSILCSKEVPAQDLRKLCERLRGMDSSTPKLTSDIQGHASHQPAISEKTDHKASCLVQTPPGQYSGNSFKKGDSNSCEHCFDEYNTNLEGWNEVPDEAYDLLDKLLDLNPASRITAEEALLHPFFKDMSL
Chain of Cyclin-dependent kinase 4 (P11802 whole entry): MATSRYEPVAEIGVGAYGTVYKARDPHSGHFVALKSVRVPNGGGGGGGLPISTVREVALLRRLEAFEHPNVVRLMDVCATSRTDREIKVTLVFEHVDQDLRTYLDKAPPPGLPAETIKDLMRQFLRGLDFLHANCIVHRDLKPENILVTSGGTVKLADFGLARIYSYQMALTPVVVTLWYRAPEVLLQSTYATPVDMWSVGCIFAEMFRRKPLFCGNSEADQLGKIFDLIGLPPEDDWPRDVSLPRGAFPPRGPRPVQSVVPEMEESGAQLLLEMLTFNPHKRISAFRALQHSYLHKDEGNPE
Chain of Cytochrome P450 2C8 (P10632 whole entry): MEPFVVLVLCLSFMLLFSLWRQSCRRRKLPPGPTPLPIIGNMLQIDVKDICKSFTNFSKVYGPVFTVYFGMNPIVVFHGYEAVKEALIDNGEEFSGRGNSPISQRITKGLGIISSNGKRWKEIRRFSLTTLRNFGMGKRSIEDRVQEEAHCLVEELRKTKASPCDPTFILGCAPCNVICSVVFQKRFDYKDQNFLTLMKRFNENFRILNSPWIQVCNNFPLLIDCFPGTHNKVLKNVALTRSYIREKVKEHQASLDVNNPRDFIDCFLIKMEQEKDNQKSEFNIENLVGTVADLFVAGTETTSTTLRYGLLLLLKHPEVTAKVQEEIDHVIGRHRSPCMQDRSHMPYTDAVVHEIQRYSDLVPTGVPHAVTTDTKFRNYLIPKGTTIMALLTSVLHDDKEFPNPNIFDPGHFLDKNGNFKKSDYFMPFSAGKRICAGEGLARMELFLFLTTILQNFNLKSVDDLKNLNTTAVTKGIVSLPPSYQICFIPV
Chain of ALK tyrosine kinase receptor (Q9UM73 whole entry): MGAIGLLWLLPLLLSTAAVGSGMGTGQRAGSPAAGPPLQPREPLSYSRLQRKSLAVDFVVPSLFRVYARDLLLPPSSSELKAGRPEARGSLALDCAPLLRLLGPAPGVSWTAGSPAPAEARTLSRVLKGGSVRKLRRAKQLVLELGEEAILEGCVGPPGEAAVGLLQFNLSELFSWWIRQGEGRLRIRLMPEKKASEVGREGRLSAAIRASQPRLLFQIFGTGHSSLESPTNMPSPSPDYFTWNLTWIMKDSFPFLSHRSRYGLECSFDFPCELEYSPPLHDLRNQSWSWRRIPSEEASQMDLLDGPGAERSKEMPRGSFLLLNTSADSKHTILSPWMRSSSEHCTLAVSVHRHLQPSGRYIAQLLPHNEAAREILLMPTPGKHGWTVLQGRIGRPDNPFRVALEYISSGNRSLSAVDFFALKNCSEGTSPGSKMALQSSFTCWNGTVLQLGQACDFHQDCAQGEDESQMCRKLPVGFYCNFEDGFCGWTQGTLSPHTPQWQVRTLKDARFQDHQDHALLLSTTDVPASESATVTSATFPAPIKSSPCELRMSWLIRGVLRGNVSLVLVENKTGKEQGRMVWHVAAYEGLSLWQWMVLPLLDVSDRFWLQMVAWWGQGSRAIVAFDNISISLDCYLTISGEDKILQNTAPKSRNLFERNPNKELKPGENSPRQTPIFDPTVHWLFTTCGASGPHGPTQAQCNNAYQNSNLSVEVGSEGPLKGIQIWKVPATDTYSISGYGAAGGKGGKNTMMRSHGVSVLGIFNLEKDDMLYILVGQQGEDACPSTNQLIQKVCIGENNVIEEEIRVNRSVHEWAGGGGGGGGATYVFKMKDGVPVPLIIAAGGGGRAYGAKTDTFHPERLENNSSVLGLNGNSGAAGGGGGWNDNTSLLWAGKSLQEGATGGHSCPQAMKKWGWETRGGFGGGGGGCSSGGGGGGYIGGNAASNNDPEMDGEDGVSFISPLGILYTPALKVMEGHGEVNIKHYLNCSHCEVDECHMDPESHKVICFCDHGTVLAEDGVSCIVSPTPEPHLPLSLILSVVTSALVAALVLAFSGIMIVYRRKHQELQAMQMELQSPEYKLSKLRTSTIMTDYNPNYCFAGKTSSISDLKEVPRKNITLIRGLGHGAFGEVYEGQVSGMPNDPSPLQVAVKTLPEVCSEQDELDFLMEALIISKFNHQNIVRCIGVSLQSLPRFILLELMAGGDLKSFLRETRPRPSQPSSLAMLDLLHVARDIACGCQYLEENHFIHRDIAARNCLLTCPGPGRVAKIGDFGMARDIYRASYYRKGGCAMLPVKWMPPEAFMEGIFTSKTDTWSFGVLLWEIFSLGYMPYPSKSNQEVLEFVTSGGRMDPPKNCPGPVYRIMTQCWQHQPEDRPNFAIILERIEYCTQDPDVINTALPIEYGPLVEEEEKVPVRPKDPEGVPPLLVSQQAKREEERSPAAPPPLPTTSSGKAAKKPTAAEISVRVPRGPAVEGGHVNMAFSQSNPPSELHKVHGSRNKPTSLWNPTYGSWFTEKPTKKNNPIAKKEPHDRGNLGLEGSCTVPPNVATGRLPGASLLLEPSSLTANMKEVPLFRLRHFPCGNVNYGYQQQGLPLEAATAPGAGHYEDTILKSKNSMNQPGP
Chain of Mitogen-activated protein kinase 1 (P28482 whole entry): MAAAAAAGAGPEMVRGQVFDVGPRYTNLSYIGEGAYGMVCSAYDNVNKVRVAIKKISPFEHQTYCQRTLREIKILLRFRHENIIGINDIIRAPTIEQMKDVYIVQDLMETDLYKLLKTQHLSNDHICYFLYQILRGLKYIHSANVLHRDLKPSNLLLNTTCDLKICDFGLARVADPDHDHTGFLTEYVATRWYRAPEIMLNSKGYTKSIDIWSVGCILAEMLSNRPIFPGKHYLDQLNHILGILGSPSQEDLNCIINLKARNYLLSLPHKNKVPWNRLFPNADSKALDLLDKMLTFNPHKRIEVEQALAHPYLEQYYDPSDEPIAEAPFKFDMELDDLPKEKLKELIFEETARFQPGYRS
Chain of Aurora kinase A (O14965 whole entry): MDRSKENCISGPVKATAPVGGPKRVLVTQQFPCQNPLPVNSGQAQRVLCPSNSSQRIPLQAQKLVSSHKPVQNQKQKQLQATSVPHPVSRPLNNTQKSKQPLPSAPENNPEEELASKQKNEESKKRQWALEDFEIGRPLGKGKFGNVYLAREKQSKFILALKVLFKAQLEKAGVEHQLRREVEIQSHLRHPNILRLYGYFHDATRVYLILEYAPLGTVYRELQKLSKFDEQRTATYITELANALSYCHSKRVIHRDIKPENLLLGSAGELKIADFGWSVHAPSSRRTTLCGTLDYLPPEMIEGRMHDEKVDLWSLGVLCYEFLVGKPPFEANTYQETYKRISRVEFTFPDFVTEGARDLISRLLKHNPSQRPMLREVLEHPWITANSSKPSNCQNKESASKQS
Chain of Cytochrome P450 3A4 (P08684 whole entry): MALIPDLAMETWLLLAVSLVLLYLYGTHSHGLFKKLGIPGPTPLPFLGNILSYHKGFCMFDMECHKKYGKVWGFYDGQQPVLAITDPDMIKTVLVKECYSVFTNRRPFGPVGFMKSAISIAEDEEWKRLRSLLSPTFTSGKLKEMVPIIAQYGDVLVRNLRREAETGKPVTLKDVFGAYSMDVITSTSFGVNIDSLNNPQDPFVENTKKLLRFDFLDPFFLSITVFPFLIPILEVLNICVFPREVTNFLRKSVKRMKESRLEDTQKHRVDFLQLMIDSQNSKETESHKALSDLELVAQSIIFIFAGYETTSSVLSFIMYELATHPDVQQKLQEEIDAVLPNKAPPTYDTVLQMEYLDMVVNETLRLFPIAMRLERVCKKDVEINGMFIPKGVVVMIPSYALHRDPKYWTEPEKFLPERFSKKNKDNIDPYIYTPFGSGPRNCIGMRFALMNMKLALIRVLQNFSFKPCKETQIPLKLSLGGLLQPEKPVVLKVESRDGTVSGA
Chain of Serine/threonine-protein kinase PLK1 (P53350 whole entry): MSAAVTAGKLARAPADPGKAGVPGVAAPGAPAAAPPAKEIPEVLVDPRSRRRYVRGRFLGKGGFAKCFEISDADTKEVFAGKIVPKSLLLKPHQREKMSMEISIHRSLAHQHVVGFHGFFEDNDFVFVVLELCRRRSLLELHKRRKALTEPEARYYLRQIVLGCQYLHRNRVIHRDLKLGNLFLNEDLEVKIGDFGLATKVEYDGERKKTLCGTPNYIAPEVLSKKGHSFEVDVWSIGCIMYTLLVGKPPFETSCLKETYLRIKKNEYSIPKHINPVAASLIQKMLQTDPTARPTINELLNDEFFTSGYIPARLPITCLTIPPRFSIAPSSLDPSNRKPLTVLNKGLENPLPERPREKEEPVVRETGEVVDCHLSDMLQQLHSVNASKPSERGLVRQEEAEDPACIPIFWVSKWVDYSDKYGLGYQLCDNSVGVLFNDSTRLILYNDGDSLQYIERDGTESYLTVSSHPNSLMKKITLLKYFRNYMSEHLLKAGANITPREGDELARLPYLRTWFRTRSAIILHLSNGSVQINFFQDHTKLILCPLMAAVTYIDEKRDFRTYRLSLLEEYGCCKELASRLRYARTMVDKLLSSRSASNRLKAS

Nc1nccc(-c2cc3c([nH]2)[C@@H](CCF)CNC3=O)n1
half-life [1]: 1 h | Cmax [2]: 20.3 µM | Activity (Mus musculus): Active | IC50 [3]: 0.846 µM | half-life [4]: 1 h | MED [5]: 0.6 µM | Activity (HeLa): 6% | IC50 [6]: 0.03 µM | IC50 [7]: 1.2 µM | Activity [8]: Active | IC50 (MCF7): 1.1 µM | Activity (Cytochrome P450 2C8): Not Active | Vd [9]: 2.6 L/kg | IC50 [10]: > 4 µM | IC50 [11]: 0.574 µM | Activity (Rattus norvegicus): 35 days | IC50 (HT-29): 4.1 µM | Tmax [12]: 0.3 h | IC50 (NHDF): 1.6 µM | IC50 [13]: > 4 µM | IC50 (A2780): 0.5 µM | Activity (Cytochrome P450 3A4): Not Active | Cmax [14]: 15.7 µM | bioavailability [15]: 51% | IC50 (Aurora kinase A): > 4 µM | IC50 [16]: > 4 µM
